Measurements reported in ChEMBL document CHEMBL1949636, “Optimization of phenylacetic acid derivatives for balanced CRTH2 and DP dual antagonists” (Bioorg Med Chem Lett, 2012).

Assays:
[1] = biological target: T1, Prostaglandin D2 receptor (Homo sapiens) (UniProt Q13258); assay: Antagonist activity at DP receptor in PGD2-stimulated human platelets in 80% whole blood assessed as inhibition of IBMX-stimulated cAMP production preincubated for 30 mins prior PGD2 stimulation measured after 60 mins by immunoassay; assay type: functional, tissue-based
T1 sequence (whole entry): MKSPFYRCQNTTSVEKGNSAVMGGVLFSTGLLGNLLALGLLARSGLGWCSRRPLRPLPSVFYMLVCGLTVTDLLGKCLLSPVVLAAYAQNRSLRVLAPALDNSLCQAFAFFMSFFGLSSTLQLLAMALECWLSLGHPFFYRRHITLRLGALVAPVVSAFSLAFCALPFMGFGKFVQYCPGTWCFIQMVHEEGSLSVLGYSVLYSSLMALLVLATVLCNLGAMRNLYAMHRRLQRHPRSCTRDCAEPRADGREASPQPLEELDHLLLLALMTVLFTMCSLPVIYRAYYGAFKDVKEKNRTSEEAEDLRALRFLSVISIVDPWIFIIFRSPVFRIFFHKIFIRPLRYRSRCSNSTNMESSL
Method in brief: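 IBMX added to human whole blood at 1 mM final. Treated blood incubated with antagonist 30 min at 37 °C, then transferred to PGD2 at various concentrations for 60 min at 37 °C. Blood lysed and cAMP measured by direct immunoassay. PGD2-stimulated cAMP curves fitted with a Hill model.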

[2] = biological target: T2, Prostaglandin D2 receptor (Homo sapiens, UniProt Q13258); assay: Displacement of [3H]PGD2 from human DP receptor expressed in HEK293 cells by scintillation counting in presence of 0.5% BSA; assay type: cell-based
T2 sequence (Q13258 whole entry): T1 sequence (whole entry)
Method in brief: (§1)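 Radioligand binding to intact HEK 293 cells stably expressing human CRTH2 or DP. Cells incubated with [3H]-PGD2 and increasing compound concentrations in binding buffer containing 0.5% BSA. After washing, bound [3H]-PGD2 counted by scintillation. […] Mean of three experiments; standard deviation 30%.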

[3] = biological target: T2, Prostaglandin D2 receptor; assay: Displacement of [3H]PGD2 from human DP receptor expressed in HEK293 cells by scintillation counting in presence of 50% plasma; assay type: cell-based
Method in brief: (§2)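 Whole-cell [3H]-PGD2 binding on HEK 293 cells stably expressing human CRTH2 or DP, run in binding buffer containing 50% human plasma. Test compound added at increasing concentrations. Cells washed, and remaining bound radioligand measured by scintillation counting. Mean of three experiments; standard deviation 30%.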

[4] = biological target: T3, Prostaglandin D2 receptor 2 (Homo sapiens, UniProt Q9Y5Y4); assay: Displacement of [3H]PGD2 from human CRTH2 receptor expressed in HEK293 cells by scintillation counting in presence of 0.5% BSA; assay type: cell-based; method in brief: as §1
T3 sequence (Q9Y5Y4 whole entry): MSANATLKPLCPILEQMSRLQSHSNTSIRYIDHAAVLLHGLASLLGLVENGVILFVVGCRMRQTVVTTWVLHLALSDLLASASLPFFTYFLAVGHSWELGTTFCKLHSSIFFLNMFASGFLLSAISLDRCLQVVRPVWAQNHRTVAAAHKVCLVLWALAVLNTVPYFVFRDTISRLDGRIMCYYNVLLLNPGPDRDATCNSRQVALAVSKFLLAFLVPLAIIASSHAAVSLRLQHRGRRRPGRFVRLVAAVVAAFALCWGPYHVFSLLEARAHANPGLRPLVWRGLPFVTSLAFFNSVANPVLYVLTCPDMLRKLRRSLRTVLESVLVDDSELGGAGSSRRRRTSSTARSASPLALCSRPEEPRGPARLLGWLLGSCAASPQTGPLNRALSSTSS

[5] = biological target: T4, Prostaglandin D2 receptor 2 (Homo sapiens) (UniProt Q9Y5Y4); assay: Antagonist activity at CRTH2 receptor in human eosinophol assessed as inhibition of PGD2-induced eosinophol shape change preincubated for 10 mins prior PGD2 stimulation measured after 10 mins by FACS flow cytometry; assay type: functional
T4 sequence (whole entry): T3 sequence (Q9Y5Y4 whole entry)
Method in brief: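 Granulocytes enriched from normal donor peripheral blood by density-gradient centrifugation; erythrocytes removed by ACK lysis. Cells pre-incubated 10 min at room temperature with antagonist or vehicle (0.05% DMSO), then stimulated with PGD2 (600–0.003 nM, 1:3 dilution) 10 min at 37 °C. Fixed in 1% final paraformaldehyde. Eosinophils gated as FL2-positive; geometric mean forward scatter used to derive IC50.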

[6] = biological target: T3, Prostaglandin D2 receptor 2; assay: Displacement of [3H]PGD2 from human CRTH2 receptor expressed in HEK293 cells by scintillation counting in presence of 50% plasma; assay type: cell-based; method in brief: as §2

Row | Kb [1] | IC50 [2] | IC50 [3] | IC50 [4] | Kb [5] | IC50 [6] | Structure (SMILES)
1 | – | 230 nM | – | 10 nM | – | – | CCCCNC(=O)c1ccc(Oc2ccc(CC(=O)O)nc2)c(NS(=O)(=O)c2ccc(Cl)cc2Cl)c1
2 | – | 480 nM | – | 310 nM | – | – | CCCCNC(=O)c1ccc(Oc2ccc(CC(=O)O)cn2)c(NS(=O)(=O)c2ccc(Cl)cc2Cl)c1
3 | – | 6 nM | – | 2 nM | – | – | CCCCNC(=O)c1ccc(Cc2ccc(CC(=O)O)cc2OC)c(NS(=O)(=O)c2ccc(Cl)cc2Cl)c1
4 | – | > 10000 nM | – | 660 nM | – | – | CCCCNC(=O)c1ccc([S+]([O-])c2ccc(CC(=O)O)cc2)c(NS(=O)(=O)c2ccc(Cl)cc2Cl)c1 (stereo not drawn)
5 | – | 630 nM | – | 21 nM | – | – | CCCCNC(=O)c1ccc(Sc2ccc(CC(=O)O)cc2)c(NS(=O)(=O)c2ccc(Cl)cc2Cl)c1
6 | – | > 10000 nM | – | 400 nM | – | – | CCCCNC(=O)c1ccc(S(=O)(=O)c2ccc(CC(=O)O)cc2)c(NS(=O)(=O)c2ccc(Cl)cc2Cl)c1
7 | – | 150 nM | – | 580 nM | – | – | CCCCNC(=O)c1ccc(Oc2ccc3c(c2)OCC3CC(=O)O)c(NS(=O)(=O)c2ccc(Cl)cc2Cl)c1 (stereo not drawn)
8 | – | 5 nM | – | 5 nM | – | – | CCCCNC(=O)c1ccc(Oc2ccc3c(CC(=O)O)coc3c2)c(NS(=O)(=O)c2ccc(Cl)cc2Cl)c1
9 | – | 83 nM | – | 3 nM | – | – | CCCCNC(=O)c1ccc(Oc2ccc3c(CC(=O)O)c[nH]c3c2)c(NS(=O)(=O)c2ccc(Cl)cc2Cl)c1

Second part, the molecule before the results:

Row | Structure (SMILES) | Kb [1] | IC50 [2] | IC50 [3] | IC50 [4] | Kb [5] | IC50 [6]
10 | CCCc1nc(-c2ccc(Oc3ccc(CC(=O)O)cc3OC)c(NS(=O)(=O)c3ccc(Cl)cc3Cl)c2)c[nH]1 | 50 nM | 10 nM | 110 nM | 2 nM | 0.18 nM | 20 nM
11 | CCCc1nc(-c2ccc(Oc3ccc(CC(=O)O)cc3OC)c(NS(=O)(=O)c3ccc(Cl)cc3Cl)c2)n[nH]1 | – | 10 nM | – | 4 nM | – | –
12 | CCCCNC(=O)c1ccc(Oc2ccc3c(ccn3CC(=O)O)c2)c(NS(=O)(=O)c2ccc(Cl)cc2Cl)c1 | – | 29 nM | – | 2 nM | – | –
13 | CCCc1cc(-c2ccc(Oc3ccc(CC(=O)O)cc3OC)c(NS(=O)(=O)c3ccc(Cl)cc3Cl)c2)n[nH]1 | 5 nM | 4 nM | 46 nM | 2 nM | 0.084 nM | 8 nM
14 | CCc1nc(-c2ccc(Oc3ccc(CC(=O)O)cc3OC)c(NS(=O)(=O)c3ccc(Cl)cc3Cl)c2)n[nH]1 | – | 15 nM | – | 6 nM | – | –
15 | CCc1noc(-c2ccc(Oc3ccc(CC(=O)O)cc3OC)c(NS(=O)(=O)c3ccc(Cl)cc3Cl)c2)n1 | – | 23 nM | – | 770 nM | – | –
